Experimental data reported in ChEMBL document CHEMBL4014305, “Anti-leishmanial and cytotoxic activities of amino acid-triazole hybrids: Synthesis, biological evaluation, molecular docking and in silico physico-chemical properties” (Bioorg Med Chem Lett, 2017).

Tests used:
[1] = test system: Leishmania donovani; assay: Antileishmanial activity against Leishmania donovani Dd8 promastigote forms after 48 hrs by neubauer hemocytometer method; assay type: functional; conditions: for IC50: Dd8, 48 h
How it was run: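 Promastigotes of L. donovani Dd8 strain exposed 48 h to increasing concentrations of test agent; percent viability scored, IC50 derived.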

[2] = test system: THP-1; assay: Cytotoxicity against human PMA-differentaited THP1 cells after 24 hrs by MTT assay; assay type: cell-based; conditions: THP-1, 24 h
[3] = Selectivity index, ratio of IC50 for human PMA-differentaited THP1 cells to IC50 for promastigote form of Leishmania donovani Dd8; assay type: toxicity; conditions: PMA-differentiated THP1 cells, read-out: Ratio IC50
How it was run: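 Ratio of IC50 against THP-1 macrophages (normal cells) to IC50 against L. donovani promastigotes.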

[4] = test system: THP-1; assay: Cytotoxicity against human PMA-differentaited THP1 cells assessed as cell viability at 100 uM after 24 hrs by MTT assay; assay type: cell-based; conditions: thp-1, 24 h

| SMILES | IC50 [1] [µM] | IC50 [2] [µM] | selectivity ratio [3] | Activity [1] | Activity [4] |
| --- | --- | --- | --- | --- | --- |
| O=C(OCc1cn(-c2ccc(Cl)cc2)nn1)[C@@H]1CCCN1 | 157 | 346 | 2.2 | – | – |
| COc1ccc(-n2cc(COC(=O)[C@@H](N)Cc3ccccc3)nn2)cc1 | 144 | 260 | 1.8 | – | – |
| N[C@@H](Cc1ccccc1)C(=O)OCc1cn(-c2ccc(Cl)cc2)nn1 | 132 | 389 | 2.94 | – | – |
| Cc1ccc(-n2cc(COC(=O)[C@@H](N)Cc3c[nH]c4ccccc34)nn2)cc1 | 99.4 | 293 | 2.95 | – | – |
| N[C@@H](Cc1ccccc1)C(=O)OCc1cn(-c2ccccc2)nn1 | 163 | 504 | 3.09 | – | – |
| COc1ccc(-n2cc(COC(=O)[C@@H](N)Cc3c[nH]c4ccccc34)nn2)cc1 | 94.5 | 195 | 2.06 | Dose-dependent effect | Non-Toxic |
| O=C(OCc1cn(-c2ccccc2)nn1)[C@@H]1CCCN1 | 96.9 | 780 | 8.05 | Dose-dependent effect | Non-Toxic |
| O=C(OCc1cn(-c2ccc(F)cc2)nn1)[C@@H]1CCCN1 | 122 | 309 | 2.54 | – | – |
| N[C@@H](Cc1c[nH]c2ccccc12)C(=O)OCc1cn(-c2ccccc2)nn1 | 138 | 191 | 1.39 | – | – |
| N[C@@H](Cc1c[nH]c2ccccc12)C(=O)OCc1cn(-c2ccc(Cl)cc2)nn1 | 129 | 317 | 2.46 | – | – |
| N[C@@H](Cc1ccccc1)C(=O)OCc1cn(-c2ccc([N+](=O)[O-])cc2)nn1 | 171 | 180 | 1.05 | – | – |
| N[C@@H](Cc1c[nH]c2ccccc12)C(=O)OCc1cn(-c2ccc(F)cc2)nn1 | 151 | 352 | 2.32 | – | – |
| COc1ccc(-n2cc(COC(=O)[C@@H]3CCCN3)nn2)cc1 | 104 | 218 | 2.11 | – | – |
| CCCCCCCCCCCCCCCCOP(=O)([O-])OCC[N+](C)(C)C [MILTEFOSINE] | 27.1 | 54.1 | 1.99 | – | – |
| Cc1ccc(-n2cc(COC(=O)[C@@H]3CCCN3)nn2)cc1 | 175 | 421 | 2.4 | – | – |
| O=C(OCc1cn(-c2ccc([N+](=O)[O-])cc2)nn1)[C@@H]1CCCN1 | 189 | 344 | 1.82 | – | – |
| N[C@@H](Cc1c[nH]c2ccccc12)C(=O)OCc1cn(-c2ccc([N+](=O)[O-])cc2)nn1 | 119 | 174 | 1.47 | – | – |
| Cc1ccc(-n2cc(COC(=O)[C@@H](N)Cc3ccccc3)nn2)cc1 | 88.8 | 292 | 3.28 | Dose-dependent effect | Non-Toxic |
| N[C@@H](Cc1ccccc1)C(=O)OCc1cn(-c2ccc(F)cc2)nn1 | 133 | 196 | 1.48 | – | – |
